The term GI50 denotes the concentration at which growth is held to half of that of the control. Broadly, the IC50 is the midpoint of a concentration-inhibition curve.

Here are results for 1 compound from ChEMBL document CHEMBL4190287, “Identification of Antiangiogenic Potential and Cellular Mechanisms of Napyradiomycin A1 Isolated from the Marine-Derived Streptomyces sp. YP127” (J Nat Prod, 2017).

Each structure is given as a SMILES string. Calls of active or inactive are those of the source. No cut-off for these calls is given here.

For series [1], the system named is HUVEC. The experiment in a line: Downregulation of VE-cadherin mRNA level in HUVEC at 20 uM after 48 hrs by qRT-PCR method relative to control. In kind it is functional, Homo sapiens.
Series [2] relates to HUVEC. The experiment in a line: Antiproliferative activity against HUVEC assessed as inhibition of Ki67 expression at 20 uM after 24 hrs by immunofluorescent microscopic analysis. As to conditions: Homo sapiens. In kind it is functional, cell-based. In outline: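 HUVECs seeded 4 × 10^4 per well on gelatin, treated 24 h; fixed 4% paraformaldehyde 10 min, permeabilized 0.1% Triton X-100 10 min, blocked 10% normal horse serum 1 h RT, anti-Ki-67 1 h, Cy3 secondary, DAPI nuclear stain; fluorescence microscopy.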

For series [3], the system named is HUVEC. The experiment in a line: Downregulation of PECAM1 mRNA level in HUVEC at 20 uM after 48 hrs by qRT-PCR method relative to control. In kind it is functional, Homo sapiens.
Series [4] in a line: Antiproliferative activity against human BJ6 cells at 0.2 to 20 uM after 72 hrs by IncuCyte live imaging.
In series [5] the test system is HUVEC. The experiment in a line: Antimigratory activity against VEGF-stimulated HUVEC at 20 uM after 24 hrs by scratch wound-healing assay. In kind it is functional, cell-based. Conditions: Homo sapiens. The procedure, abridged: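 HUVECs plated at 1 × 10^5 cells/well, grown overnight, wounded with pin device, washed twice with PBS; medium with 10 ng/mL VEGF plus compound or DMSO added. Live-cell images every 3 h for 24 h; wound confluence (cell density in wound area, %) computed by imaging algorithm.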

In series [6] the test system is HUVEC. The experiment in a line: Downregulation of PECAM1 mRNA level in HUVEC at 20 uM after 24 hrs by qRT-PCR method relative to control. In kind it is functional, Homo sapiens. (Real-time PCR tracks product formation cycle by cycle.)
For series [7], the system named is HUVEC. The experiment in a line: Downregulation of VE-cadherin expression in HUVEC at 20 uM by Western blot method. In kind it is functional, cell-based. Conditions: Homo sapiens, TDE = time-dependent effect. The procedure, abridged: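 HUVEC lysates in RIPA buffer with protease inhibitors, separated on 4–12% SDS gradient gel, transferred to PVDF, probed with anti-VE-cadherin and anti-GAPDH, HRP secondary, ECL detection.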
A general note: A western blot detects proteins with antibodies after separation by electrophoresis.

Series [8] deals with HUVEC. The experiment in a line: Downregulation of VE-cadherin mRNA level in HUVEC at 20 uM after 24 hrs by qRT-PCR method relative to control. In kind it is functional, Homo sapiens. In outline: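 Total RNA from compound- or DMSO-treated HUVECs (24 h) extracted, cDNA made, VE-cadherin mRNA quantified by real-time PCR relative to control.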
Series [9] concerns HUVEC. The experiment in a line: Cytotoxicity against HUVEC assessed as cell death at 20 uM after 24 hrs by YOYO-1 Iodide staining based fluorescence assay. As to conditions: human.
For series [10], the system named is HUVEC. The experiment in a line: Antiinvasive activity in HUVEC assessed as inhibition of VEGF-induced cell invasion at 20 uM measured every 3 hrs for 48 hrs relative to control. In kind it is functional, Homo sapiens. More on the design: scale not given: the % may be the effect or the level left. In outline: (§1)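 Wound made in HUVEC monolayer (1 × 10^5 cells/well, grown overnight) with pin wounding device, washed with PBS; growth-factor-reduced basement membrane matrix overlaid on wound, compound-containing medium added. Tip cells at invasive front counted after 24 and 48 h of treatment versus control, live-cell imaging.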

In series [11] the test system is HUVEC. The experiment in a line: Antiinvasive activity in HUVEC assessed as inhibition of VEGF-induced cell invasion at 20 uM measured every 3 hrs for 24 hrs relative to control. In kind it is functional, Homo sapiens. More on the design: scale not given: the % may be the effect or the level left. The procedure, abridged: as §1
Series [12] concerns HUVEC. The experiment in a line: Antiproliferative activity against HUVEC after 72 hrs by Celltiter-Glo luminescent cell viability assay. In kind it is functional. Conditions: Homo sapiens. The procedure, abridged:
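HUVECs seeded 2.5 × 10^3 per well, treated with compound at different concentrations; confluency imaged every 6 h over 72 h. At 72 h viable cells measured by CellTiter-Glo luminescence; GI50 calculated.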
For orientation: Cellular ATP, detected with luciferase, serves as a proxy for viable cell number.

The subject of series [13] is HUVEC. The experiment in a line: Antiangiogenic activity in HUVEC assessed as inhibition of VEGF-induced tube formation after 24 hrs by calcein-AM dye based fluorescence assay. In kind it is functional, cell-based. Conditions: Homo sapiens. The procedure, abridged:
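HUVECs (passage 6–8) seeded at 6 × 10^4 cells on growth-factor-reduced Matrigel, incubated 24 h with compound at various concentrations plus 10 ng/mL recombinant human VEGF; stained 2 μg/mL Calcein AM 20 min, 37 °C, imaged. Tubes with three branch points counted; three independent experiments, mean tube numbers; IC50 from concentration–response.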

Series [14] deals with HUVEC. The experiment in a line: Downregulation of PECAM1 expression in HUVEC at 20 uM after 24 to 48 hrs by Western blot method. In kind it is functional, cell-based. As to conditions: Homo sapiens.
In series [15] the test system is HUVEC. The experiment in a line: Induction of cellular permeability in HUVEC at 20 uM by Transwell assay. In kind it is functional, cell-based. Conditions: Homo sapiens, TDE = time-dependent effect. The procedure, abridged: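 HUVECs (5 × 10^5 cells/well) grown 48 h on gelatin-coated Transwell inserts, then exposed to compound a further 48 h; 1 mg/mL FITC-dextran added to upper chamber and fluorescence transferred to lower chamber read on plate reader.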

As for `CC(C)=CCC/C(C)=C/C[C@@]12OC(C)(C)[C@H](Cl)C[C@]1(Cl)C(=O)c1c(O)cc(O)cc1C2=O`, the Activity in the series with HUVEC [1] is 94%; in the series on HUVEC [3], 70%; in [4], “Non-Toxic”; in the series on HUVEC [6], 53%; with HUVEC [7], “Tde”; in the series on HUVEC [8] it was 76%. Besides, the Activity entry in the series on HUVEC [9] was “Non-Toxic”; with HUVEC [10], 52%; in the series on HUVEC [11], 43%; in the series on HUVEC [15], “Tde”. The inhibition result in the series on HUVEC [2] was “Active”. Also, in the series on HUVEC [5], the result was Active. The compound further had a GI50 in the series on HUVEC [12] of 27.6 µM. For the same compound, the IC50 in the series with HUVEC [13] is 10 µM. Also, the result in the series on HUVEC [14] was inactive.
